# High-throughput results from PubChem BioAssay.
# Most compounds without a hit are left out; they make up all but 2.1% or so of the library.
# PERK inh: blocks human PERK kinase; 0.17% of 220,000 active; CHO PERK-DD fusion, SEAP luminescence translation reporter; inhibition, % at 5.6 µM; AID 1416; Q9NZJ5;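 active = inhibition above the mean inhibition of all tested compounds plus 3 SD, set separately per screening campaign, cut at about 2.9% in these data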;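 also: PERK kinase domain activated by AP20187 dimerizer at 100 nM; 0% = DMSO with dimerizer and 100% = rapamycin at 8.4 µM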
# Target sequence (Q9NZJ5 whole entry, looked up, the tested form may be a part): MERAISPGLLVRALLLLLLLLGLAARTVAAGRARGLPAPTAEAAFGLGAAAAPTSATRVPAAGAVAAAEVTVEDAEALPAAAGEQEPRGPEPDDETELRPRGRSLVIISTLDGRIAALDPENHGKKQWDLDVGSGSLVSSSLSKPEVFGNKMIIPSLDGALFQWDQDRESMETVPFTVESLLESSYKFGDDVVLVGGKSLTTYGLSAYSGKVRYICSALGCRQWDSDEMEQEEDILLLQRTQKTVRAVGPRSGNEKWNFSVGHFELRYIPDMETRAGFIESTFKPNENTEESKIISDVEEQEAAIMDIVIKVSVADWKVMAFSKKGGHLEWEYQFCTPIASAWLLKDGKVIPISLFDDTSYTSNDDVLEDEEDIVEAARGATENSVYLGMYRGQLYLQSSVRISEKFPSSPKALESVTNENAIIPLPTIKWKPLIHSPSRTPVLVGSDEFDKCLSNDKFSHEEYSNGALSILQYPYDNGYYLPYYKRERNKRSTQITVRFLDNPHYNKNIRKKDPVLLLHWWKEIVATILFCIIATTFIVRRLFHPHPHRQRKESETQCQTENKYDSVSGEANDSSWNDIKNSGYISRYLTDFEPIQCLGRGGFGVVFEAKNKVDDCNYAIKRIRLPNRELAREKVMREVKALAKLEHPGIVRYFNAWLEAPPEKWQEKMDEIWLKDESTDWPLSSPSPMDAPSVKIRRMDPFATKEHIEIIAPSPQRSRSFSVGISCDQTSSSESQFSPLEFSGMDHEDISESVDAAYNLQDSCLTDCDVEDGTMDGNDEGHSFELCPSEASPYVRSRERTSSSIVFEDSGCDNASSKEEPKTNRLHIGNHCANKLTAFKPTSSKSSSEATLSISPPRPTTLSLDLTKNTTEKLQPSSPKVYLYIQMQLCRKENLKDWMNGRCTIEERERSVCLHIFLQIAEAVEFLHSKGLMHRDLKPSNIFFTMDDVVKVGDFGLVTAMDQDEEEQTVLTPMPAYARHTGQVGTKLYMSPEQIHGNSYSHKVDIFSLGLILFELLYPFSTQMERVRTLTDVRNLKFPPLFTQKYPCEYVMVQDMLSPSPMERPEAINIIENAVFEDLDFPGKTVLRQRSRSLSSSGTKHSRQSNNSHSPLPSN
# Dynein cargo inh: dynein cargo transport inhibition; 3617.4 mouse cells, GR-EGFP nuclear translocation imaging; test concentration mostly 20 µM; stimulated with dexamethasone, 1 µM; active compounds read low; z-score, hits read low; 0.47% of 220,000 active; AID 1381;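 active = plate z-score of nuclear minus cytoplasmic receptor signal below a set negative limit, without overly bright fluorescence or cell loss, cut at about -3.5 in these data, passing the limit was not always enough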;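 also: z-score of nuclear minus cytoplasmic ring GR-EGFP intensity difference per well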
#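 medium = tetracycline-free induction medium containing charcoal-stripped FBS | also added = 1.0 µM final dexamethasone stimulus | schedule = 48 h induction, 1 h compound, 30 min dex at 37 °C | technique = fixed, Hoechst-stained cells imaged at 10x for EGFP | measure = GR-EGFP nuclear translocation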
# INS promoter inh: TRM-6 insulin promoter activity inhibition | TRM-6 cells (human fetal islet line), insulin promoter-eGFP reporter, imaging; reporter expression induced with tamoxifen | inhibition, % at 2 µM | AID 1273 | 0.9% of 130,000 active;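 active = inhibition above the mean plus 3 SD, with well images judged a real hit on visual review, cut at about 60% in these data, passing the limit was not always enough; inconclusive = inhibition over the cutoff but images rejected on review; inactive = inhibition not above the cutoff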
# Autophagy mod: modulators of autophagy | MEF GFP-LC3 puncta imaging; test concentration mostly 10 µM | calls only at 10 µM (by protocol) | 0.98% of 190,000 active;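 active = percentage of spot-positive cells more than 3 SD above its plate mean, without a fluorescence outlier flag or 80% toxicity; inconclusive = no clear call, values can overlap the other calls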;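 also: spot-positive cell cutoff set from DMSO-treated cells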
# Insulin prom up: MIN6 insulin promoter up-regulation; 0.3% of 190,000 active; MIN6 insulin promoter-GFP reporter, high-content imaging; active compounds read high; z-score at 5 µM;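 active = z-score above 3 at 5 µM with at least 500 cells counted in the well; inconclusive = wells under 500 cells, flagged as cytotoxic or low count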
# Active calls of the source: *; i = inactive; ? = inconclusive; . = no result given; + = active, no number.
SMILES,PERK inh,Dynein cargo inh,INS promoter inh,Autophagy mod,Insulin prom up
CCC(=O)N1CCN(c2ccc(NC(=S)NC(=O)C(C)C)cc2)CC1,1.0,0.279,.,+,-0.19
Cc1cc(S(=O)(=O)NC2CCCCC2)ccc1OCC(=O)N1CCOCC1,-0.8,0.164,-61.5,i,.
Cc1sc(/N=C/c2c(O)ccc3ccccc23)c(C#N)c1C,-0.1,0.23,.,+,.
O=C(Nc1nnc(C2CC2)s1)c1ccc(Cl)c(S(=O)(=O)N2CCc3ccccc3C2)c1,0.8,-0.268,60.0*,i,0.25
COc1ccc(CC(=O)Nc2ccc(OC)nc2)cc1,0.4,-0.16,.,i,0.05
FC(F)(F)c1ccc2c(c1)NCC1CCCN21 (stereo not given),1.5,0.523,.,+,0.17
COc1cccc2cc(-c3cn4ccc(C)cc4n3)c(=O)oc12,-1.4,-0.104,28.6,i,.
N=C1C(c2ccccc2)=C(O)CN1CCO,1.4,-0.0929,.,i,0.4
Cc1ccc(S(=O)(=O)N2CCCCC2)cc1NC(=O)c1ccccn1,-0.5,1.63,.,.,-0.63
CCCC(=O)c1c(C)c2ccccc2n1C,0.7,-0.0762,16.1,i,3.01*
CC1CCN(Cc2c(O)ccc3c(=O)c(-c4nc5ccccc5s4)c(N)oc23)CC1,-0.9,0.575,-12.5,+,-0.42
CCC(=O)n1nc(-c2ccc(OC)cc2)nc1SC,1.5,0.221,89.2*,i,.
CCCCSCCCNC(=S)Nc1ccccc1C,0.7,1.68,27.3,i,.
Cc1ccc(-n2c(C)nc3c(cnn3-c3ccc(C)c(C)c3)c2=O)cc1C,-1.1,0.627,.,i,-1.44
CCc1nc(NC(C)C)c2oc3ccccc3c2n1,0.1,-0.709,88.9*,i,.
CCCc1[nH]nc2c1C1(C(=O)N(C(C)C)c3ccccc31)C(C#N)=C(N)O2 (stereo not given),0.2,0.228,.,+,-0.39
COc1ccc2cc(C)c3nnc(SCC(=O)Nc4cc(OC)c(OC)cc4C(=O)O)n3c2c1,1.6,-0.206,.,i,-0.16
S=c1nc(-c2ccccc2)[nH]c2ccccc12,-0.6,-0.283,.,i,-0.45
Cn1cc(C(=O)N2CCc3ccccc3C2)c(=O)c2cc(S(=O)(=O)N3CCCCC3)ccc21,0.2,0.396,-50.0,i,-0.52
COc1ccc(CCN=C(N)NS(=O)(=O)c2ccc3ccccc3c2)cc1,0.1,1.02,13.3,i,0.1
CCC(NC(=O)Nc1nnc(C(F)(F)F)s1)(C(F)(F)F)C(F)(F)F,-2.1,0.204,.,+,-0.4
c1ccc(-c2cc3ccccc3nc2N2CCCC2)cc1,-1.5,0.146,23.3,i,-0.22
Cc1ccc(C)c(S(=O)(=O)Nc2ccc(O)c(Sc3ncn[nH]3)c2)c1,1.3,0.868,.,.,-0.06
COC(=O)COc1ccc(NS(=O)(=O)c2cccc([N+](=O)[O-])c2)cc1,0.5,0.269,.,i,-1.03
O=C(/C=C/c1ccoc1)c1ccccc1O,1.0,-1.75,-35.1,i,0.33
SMILES,PERK inh,Dynein cargo inh,INS promoter inh,Autophagy mod,Insulin prom up
CCCCCCOc1ccc(/C(C)=N/NC2=NCCN2)cc1[N+](=O)[O-],1.4,5.73,21.1,+,-7.26
COc1ccc2c(c1)N(C)/C(=C1/SC(=NCc3ccccc3)N(c3ccccc3)C1=O)S2,1.1,-0.134,-34.1,+,-0.78
COc1cc(NC(=O)c2ccc(F)cc2)c(OC)cc1NC(=O)CN1CCOCC1,0.2,1.68,33.3,+,.
CC(C)S(=O)(=O)c1cnc(-c2ccccn2)nc1N,0.8,0.173,.,.,-1.18
CCCCCn1nc(C(=O)OCC(=O)c2c(N)n(C)c(=O)n(C)c2=O)c2ccccc2c1=O,0.7,1.79,71.4*,i,.
Cc1nnc2c3ccccc3c(-c3ccc(O)cc3)nn12,-0.1,-0.385,-27.8,i,-0.38
CCN1/C(=C\C=C(C(C)=O)C(C)=O)Sc2ccccc21,0.2,2.1,i,i,7.73*
CCNC(=O)COC(=O)c1cccc(Br)c1,1.2,0.57,.,.,0.54
CCC(SCC(=O)OC)C(=O)Nc1nnc(C(C)C)s1 (stereo not given),1.0,-0.622,.,i,0.43
CCOC(=O)c1ccc(NC(=O)Nc2ccc3c4c(cccc24)C(=O)N3CC)cc1,1.2,0.493,36.4,+,-0.27
O=c1c(Cc2c(F)cccc2Cl)c(O)ccn1CCc1c[nH]c2ccccc12,1.0,0.309,20.0,i,-0.37
COc1ccc(N2CC(NC(=O)NCCC(C)C)CC2=O)cc1 (stereo not given),0.9,0.291,.,i,0.05
O/N=C/c1ccc2cccc(O)c2n1,3.7*,-0.793,.,.,0.31
NC1=NC(c2ccccc2)N=C(Nc2ccccc2)N1 (stereo not given),0.4,-0.0291,.,.,-0.03
CCC(OC(=O)c1cccs1)C(=O)NCc1ccc(C)cc1 (stereo not given),0.0,0.602,.,+,0.46
CCN1CCN(CCCOc2ccc(-c3ccccc3)cc2)CC1,-1.1,7.67,-12.5,+,-0.77
O=C(NCc1ccco1)c1ccccc1-c1ccc(C(F)(F)F)cc1,-1.0,0.875,-28.9,i,0.21
CC1CCC2C(=O)N(c3ccccc3OC(=O)c3ccccc3F)C(=O)C2C1 (stereo not given),0.0,0.233,.,i,-0.2
CCn1ncc(NC(=S)NCCc2ccc(OC)c(OC)c2)c1C(N)=O,2.5,-1.01,-42.1,i,0.09
COc1ccc(C(=O)NCC(=O)OC2CCCCC2=O)cc1 (stereo not given),3.6*,1.66,.,i,-0.3
C/C(=N\N=C\c1ccccc1)c1nnn(-c2nonc2N)c1C,-0.1,-0.375,.,i,0.21
CCN(c1ccccc1)S(=O)(=O)c1ccc(C(=O)Nc2nnc(C3CC3)o2)cc1,1.2,0.961,77.8*,i,-3.06
O=[N+]([O-])c1ccc(Nc2c3ccccc3nc3ccccc23)cc1,0.3,0.776,40.0,+,-0.84
Cc1cc(O)ccc1N/C=C/c1onc(C)c1[N+](=O)[O-],-0.2,0.232,-41.7,i,-0.57
c1ccc(COc2cccc(CNCc3cccnc3)c2)cc1,-0.3,0.0241,.,i,0.04
SMILES,PERK inh,Dynein cargo inh,INS promoter inh,Autophagy mod,Insulin prom up
O=C(c1ccccc1)c1ccc2nc[nH]c2c1,1.3,0.0329,94.6*,i,0.02
O=C(c1ccccn1)N1CC=C(c2ccccc2)CC1,0.9,-2.05,-5.6,i,-0.46
O=C(Nc1nc(-c2ccccn2)cs1)c1ccc(Br)s1,-2.0,-0.613,14.3,+,-0.47
N/C(=N\OCc1ccc([N+](=O)[O-])cc1)c1ccncc1,0.5,0.134,.,i,-0.73
CC1=C(C(=O)N2CCOCC2)C(c2ccc(Br)cc2)NC(=S)N1c1ccccc1 (stereo not given),1.1,-0.414,.,i,1.11
Cc1ccc(C(=O)O/N=C/C2=C(Cl)c3ccccc3CC2)cc1,2.4,0.861,-157.1,i,.
O=C(Nc1cccc(NC(=O)C2C3CC4OC(=O)C2C4C3)c1)c1ccccc1 (stereo not given),1.4,-0.0116,.,i,0.01
